Screens as filed in PubChem BioAssay.
Jurkat NFkB inh: inhibitors of the PMA/ionomycin-induced NF-kB reporter in Jurkat cells; PMA/ionomycin-induced NF-kB luciferase reporter, luminescence; inhibition, % at 4 µM; AID 435003; 330,000 compounds, 0.53% hits; in the data active = inhibition above about 50%
VIM-2 inhibitor: blocks Pseudomonas aeruginosa VIM-2 metallo-beta-lactamase | purified VIM-2, nitrocefin hydrolysis, epi-absorbance fluorescence | inhibition, % at 5.6 µM | 290,000 compounds, 0.89% hits;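 active = inhibition above the mean of all tested compounds plus 3 SD, cutoff set per screening run, cut at about 7.5% in these data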;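 note: red hydrolysis product quenches plate fluorescence so inhibitors raise well fluorescence; 0% = enzyme with DMSO and 100% = DMSO without enzyme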
697 NFkB inh: inhibitors of the PMA/ionomycin-induced NF-kB reporter in 697 B cells; 697 B-cell NF-kB luciferase reporter, 16 h; inhibition, % at 4 µM; 330,000 compounds, 0.33% hits; in the data active = inhibition above about 35%
aSyn UTR inh: 5' untranslated region of α-synuclein, MLPCN primary screen; alpha-synuclein 5'UTR reporter, inhibitor activity; inhibition, % (tested at 7.5 µM); 300,000 compounds, 0.82% hits; AID 1813; in the data active = inhibition above about 60%;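 note: H4 neuroglioblastoma cells stably carrying SNCA 5'UTR luciferase fusion; 0% = DMSO wells and 100% = positive control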
Mdm2 MdmX PPI: disrupts the human Mdm2-MdmX interaction. O15151+Q00987. SaOS-2 split-luciferase Mdm2/MdmX complementation, luminescence. inhibition, % at 8 µM. 330,000 compounds, 3% hits;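 active = inhibition of at least 50% at 8 µM in the primary screen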
Target sequence (O15151 whole entry, looked up): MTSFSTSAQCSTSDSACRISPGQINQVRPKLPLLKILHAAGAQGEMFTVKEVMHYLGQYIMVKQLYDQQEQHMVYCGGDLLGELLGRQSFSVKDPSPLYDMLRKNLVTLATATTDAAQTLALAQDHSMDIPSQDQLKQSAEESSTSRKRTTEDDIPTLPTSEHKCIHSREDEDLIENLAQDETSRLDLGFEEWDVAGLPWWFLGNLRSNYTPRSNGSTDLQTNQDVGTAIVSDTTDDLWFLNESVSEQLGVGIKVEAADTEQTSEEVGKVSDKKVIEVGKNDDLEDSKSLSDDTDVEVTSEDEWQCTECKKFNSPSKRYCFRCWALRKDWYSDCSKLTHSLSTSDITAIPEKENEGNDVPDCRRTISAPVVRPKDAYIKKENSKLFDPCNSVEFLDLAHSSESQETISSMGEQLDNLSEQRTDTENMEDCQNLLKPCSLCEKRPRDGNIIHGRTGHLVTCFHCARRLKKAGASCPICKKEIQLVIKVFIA
Target sequence (Q00987 whole entry, looked up): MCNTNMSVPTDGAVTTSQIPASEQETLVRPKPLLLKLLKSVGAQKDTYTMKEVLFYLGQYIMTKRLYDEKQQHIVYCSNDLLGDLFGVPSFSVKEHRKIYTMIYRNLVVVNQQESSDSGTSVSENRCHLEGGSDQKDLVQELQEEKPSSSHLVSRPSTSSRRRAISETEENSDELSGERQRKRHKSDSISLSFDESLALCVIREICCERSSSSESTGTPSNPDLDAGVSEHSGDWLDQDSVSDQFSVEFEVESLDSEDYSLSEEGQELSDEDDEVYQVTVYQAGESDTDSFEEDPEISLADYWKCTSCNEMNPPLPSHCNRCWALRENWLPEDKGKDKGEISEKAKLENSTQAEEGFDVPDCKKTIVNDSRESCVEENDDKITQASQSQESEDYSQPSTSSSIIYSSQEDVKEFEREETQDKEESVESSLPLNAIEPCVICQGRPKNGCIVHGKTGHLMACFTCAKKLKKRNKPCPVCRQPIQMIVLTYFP
IMP-1 inh-1: inhibitors of Pseudomonas aeruginosa IMP-1 metallo-beta-lactamase; purified IMP-1, nitrocefin hydrolysis, epi-absorbance fluorescence; inhibition, % at 5.6 µM; 290,000 compounds, 0.45% hits;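 active = inhibition above the mean plus 3 SD of all compounds in the same screening run, cut at about 4.5% in these data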;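 note: 0% = IMP-1 with DMSO and 100% = DMSO wells lacking enzyme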
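Assay system: purified recombinant IMP-1 beta-lactamase. Input: IMP-1 0.2 nM before substrate addition. Buffer or medium: Zinc- and detergent-supplemented HEPES buffer, pH 7.1. Schedule: 25 °C, 15 min preincubation, 25 min reaction. Signal: Epi-absorbance fluorescence, 480 nm excitation, 530 nm emission. Evaluation: percent inhibition from optical density relative to buffer-blank wells.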
IMP-1 inh-2: IMP-1 inhibition, counter-screen for VIM-2 inhibitors; shares compounds with VIM-2 inhibitor; purified IMP-1, nitrocefin hydrolysis, epi-absorbance fluorescence; inhibition, % at 5.6 µM; 1,300 tested, under 10 active; AID 1856; call rule not given here;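 note: 0% = enzyme with vehicle and 100% = vehicle without enzyme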
VIM-2 FRET inh: counter-screen for VIM-2 inhibitors: epi-absorbance artifacts via FRET | shares compounds with VIM-2 inhibitor | purified VIM-2, CCF2 FRET substrate hydrolysis | inhibition, % at 5.6 µM | 1,300 compounds, 23% hits;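 active = inhibition above the mean of all tested compounds plus 3 SD, cut at about 19% in these data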;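 note: 0% = VIM-2 plus DMSO and 100% = no enzyme wells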
TEM-1 counter: blocks E. coli TEM-1 beta-lactamase in VIM-2 selectivity screen; 1,300 compounds, 3% hits; AID 1866; shares compounds with VIM-2 inhibitor; Purified TEM-1, nitrocefin hydrolysis, epi-absorbance fluorescence; inhibition, % at 5.6 µM;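 active = inhibition above that campaign's mean inhibition plus 3 SD, cut at about 0.46% in these data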;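 note: 0% = TEM-1 with DMSO and 100% = TEM-1 with 100 µM potassium clavulanate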
VIM-2 inh conf: confirmation of P. aeruginosa VIM-2 metallo-beta-lactamase inhibitors; inhibition, % at 5.6 µM; AID 2187; 1,300 compounds, 96% hits; purified VIM-2, nitrocefin hydrolysis, epi-absorbance; shares compounds with VIM-2 inhibitor;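 active = inhibition of the VIM-2 beta-lactamase enzyme above about 11% from the earlier first-round screen, limit read from the data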;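 note: 0% = VIM-2 with DMSO and 100% = buffer wells without enzyme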
* marks the source's active call; other numbers are inactive results; . = no result given. Shown are actives, neighbours in structure and some others; about 4.7% of the full set was active somewhere.

SMILES	Jurkat NFkB inh	VIM-2 inhibitor	697 NFkB inh	aSyn UTR inh	Mdm2 MdmX PPI	IMP-1 inh-1	IMP-1 inh-2	VIM-2 FRET inh	TEM-1 counter	VIM-2 inh conf
COc1cc(CNCc2ccc(Br)cc2)cc(OC)c1	-5	-1	9	-2	18	-4	.	.	.	.
CCCN1CCN(C(=O)Cn2nc(C)n3c(cc4sccc43)c2=O)CC1	6	18*	-10	-8	-22	-2	-3	1	-6	23*
CC1CN(C(=O)C(C)Sc2nnnn2C)CC(C)O1 (stereo unspecified)	-18	-5	18	-4	2	-5	.	.	.	.
CCOc1ccc(N(C)S(=O)(=O)c2cc(-c3cc(C)no3)ccc2C(C)C)cc1	10	-1	-42	-13	27	0	.	.	.	.
CCc1cc(=O)oc2cc(C)cc(OCC(=O)NCCCN3CCOCC3)c12	-8	14*	-5	-19	9	-1	-3	-1	-6	22*
Cn1c(=O)[nH]c(=O)c2c1nc(NCCCn1ccnc1)n2Cc1ccc(F)cc1	-15	2	11	6	10	-4	.	.	.	.
Cc1cc2oc(=O)cc(CN3CCN(C/C=C/c4ccccc4)CC3)c2cc1O	11	-3	-13	8	42	3	.	.	.	.
C(#Cc1ccccc1)C[N+]1(CC#Cc2ccccc2)CCCCC1	25	-1	-40	28	20	-1	.	.	.	.
Cc1c(N2C(=O)/C(=C/c3cccc4ccccc34)SC2=S)c(=O)n(-c2ccccc2)n1C	10	50*	24	1	0	0	1	13	-4	12*
CC(=NC1CC1)c1c(-c2ccccc2)[nH]n(-c2nc3ccccc3s2)c1=O	6	-7	9	-33	-3	-5	.	.	.	.
CCSc1nnc2ccc(-c3ccc(OC)c(OC)c3)nn12	6	31*	28	62*	26	-4	-4	1	-8	44*
Cc1csc2c(C#N)c(=O)c3c(n12)CCC3	-7	14*	7	18	21	-1	-4	-6	-9	22*
Cc1cccc(NC(=O)CN2CCN(C(=O)c3c(C)nn(Cc4ccccc4)c3C)CC2)c1C	11	.	11	.	7	.	.	.	.	.
O=C(COC(=O)CCN1C(=O)C2CC=CCC2C1=O)Nc1ccc(Cl)cc1F (stereo unspecified)	3	.	15	.	12	.	.	.	.	.
CC(=O)Nc1ccc(NC(=O)CSCc2ccccc2Cl)cc1	-14	.	18	-46	-5	.	.	.	.	.
CCN(CC)CCCNC(=O)c1cc2c(=O)n(C)c3ccccc3c2n1C	-52	22*	10	1	16	-2	-3	1	-5	30*
O=C(Nc1ccccc1C(=O)Nc1ccncc1)c1cccc([N+](=O)[O-])c1	16	13*	22	0	17	-1	-3	-11	-5	25*
CN1CCN(NC(=O)CC(C)(C)C)CC1	-11	-3	0	15	7	-3	.	.	.	.
O=C(c1ccccc1)c1cc([N+](=O)[O-])ccc1N1CCCC1	10	-1	-15	15	23	1	.	.	.	.
CN=c1scc(-c2cccs2)n1/N=C/c1ccc(O)c(O)c1O	-54	-1	-248	0	-43	-1	.	.	.	.
CCCOc1ccc(Cn2c(=O)oc3ccc(C)cc32)cc1	7	-3	-3	3	16	-4	.	.	.	.
COc1ccc(-c2ccc(C(=S)N3CCN(C(C)=O)CC3)o2)cc1	-2	-2	-7	-12	-5	8.5*	.	.	.	.
O=C(O)c1ccccc1NS(=O)(=O)c1cccc(-n2sc3ccccc3c2=O)c1	7	19*	-2	8	16	-1	-3	-24	-7	17*
Cc1ccccc1CS(=O)(=O)c1snnc1C	3	-1	-4	-22	16	-1	.	.	.	.
CCCCN(CC)CCNC(=O)c1cc2c(C)nc3ccccc3c2o1	-8	14*	13	-32	-26	-2	-4	1	-7	17*
SMILES	Jurkat NFkB inh	VIM-2 inhibitor	697 NFkB inh	aSyn UTR inh	Mdm2 MdmX PPI	IMP-1 inh-1	IMP-1 inh-2	VIM-2 FRET inh	TEM-1 counter	VIM-2 inh conf
COc1cc2c(cc1OC)CN(C(=O)CSc1nnc(C)s1)CC2	-12	1	-6	17	-2	2	.	.	.	.
CCOc1ccc(CCNC(=O)c2ccc(=O)[nH]c2)cc1OCC	10	27*	16	-30	17	-2	-2	-4	-1	2
O=C(OCC(=O)N1CCN(c2ccccc2)CC1)c1nc(Cl)ccc1Cl	3	.	9	-8	8	.	.	.	.	.
COC(=O)C1=C(CS(=O)(=O)c2ccccc2)NC(=O)NC1c1ccc(OC)c(OC)c1 (stereo unspecified)	12	-2	-4	6	-17	-1	.	.	.	.
CCCCN(c1nc2ccccc2nc1Cl)S(=O)(=O)c1ccc(C)cc1	3	-2	-10	0	24	-1	.	.	.	.
COc1ccc(-c2nc(CS(=O)(=O)CC(=O)NCCc3ccc(C)cc3)c(C)o2)cc1	-2	-1	-8	25	8	6.2*	.	.	.	.
CN(CCC#N)C(=O)c1cc2c(Cl)nc3ccccc3c2s1	-28	20*	6	5	4	-2	-4	7	-6	25*
CN1CCN(CCNC(=O)c2cc3c(=O)n(C)c4ccccc4c3n2C)CC1	-24	21*	16	-16	21	2	-2	5	-5	33*
Cc1ccc(C(=O)Nc2ccc(N3CCN(C)CC3)cc2)cc1C	-95	16*	-109	15	-28	-2	-3	1	-6	29*
COc1ccc(-c2nc(C#N)c(NCCCN(C)C)o2)cc1OC	-46	12*	-7	2	8	3	-2	1	-6	27*
COC(=O)c1ccc(CSc2ccc3nnc(-c4ccccn4)n3n2)o1	-13	21*	-47	36	-22	-4	-4	3	-5	38*
CN1CCN(c2ccc(NC(=O)N3CCc4ccccc43)cc2)CC1	-56	28*	-90	70*	16	-3	-4	-1	-5	40*
NS(=O)(=O)c1ccc(N2N=C(c3ccccc3)CC2c2cccc(F)c2)cc1 (stereo unspecified)	.	-2	.	11	.	-1	.	.	.	.
Cc1c(C)c2c(OCC(=O)N[C@@H](Cc3ccccc3)C(=O)O)cc3c(c2oc1=O)CCC(C)(C)O3	-11	40*	20	10	-12	0	-3	68*	-6	46*
